Laboratory results from ChEMBL document CHEMBL1146219, “Synthesis and evaluation of novel radioiodinated benzamides for malignant melanoma” (J Med Chem, 2007).

Assays:
Conditions in all cases: in vivo
Liver [1] = assay: Biodistribution in liver of B16F0 tumor bearing C57BL/6J mouse at 0.37-0.74 MBq, iv after 24 hrs in presence of haloperidol; format: ADME, organism-based
How it was run: (§1)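 Haloperidol blocking in B16F0-bearing C57BL/6J mice: 1 mg/kg haloperidol was given iv 5 min before the iv [¹²³I]benzamide (0.37-0.74 MBq). Groups of n = 5 were killed at 1 or 24 h. Tissues were weighed and γ-counted as in the biodistribution study and compared with untreated controls by one-way ANOVA, with p < 0.01 taken as significant.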

[2] = Biodistribution in eye of B16F0 tumor bearing C57BL/6J mouse at 0.37-0.74 MBq, iv after 1 hr in presence of haloperidol; format: ADME, organism-based; how it was run: as §1
Brain [3] = assay: Biodistribution in brain of B16F0 tumor bearing C57BL/6J mouse at 0.37-0.74 MBq, iv after 1 hr in presence of haloperidol; format: ADME, organism-based
Blood [4] = assay: Biodistribution in blood of B16F0 tumor bearing C57BL/6J mouse at 0.37-0.74 MBq, iv after 24 hrs; format: ADME, organism-based
How it was run: (§2)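 Female C57BL/6J mice (15-18 g) were given B16F0 cells subcutaneously in the left flank (0.1 mL of 3 × 10⁶ viable cells/mL in Ca²⁺/Mg²⁺-free PBS) at 6-7 weeks and used after ten days. [¹²³I]benzamide (0.37-0.74 MBq, 100 µL, saline) was injected via the tail vein. Groups of n = 5 were killed by CO₂ and cervical dislocation. Organs were weighed and γ-counted, and the carcass was counted too.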

Heart [5] = assay: Biodistribution in heart of B16F0 tumor bearing C57BL/6J mouse at 0.37-0.74 MBq, iv after 48 hrs; format: ADME, organism-based; how it was run: as §2
Blood [6] = assay: Biodistribution in blood of B16F0 tumor bearing C57BL/6J mouse at 0.37-0.74 MBq, iv after 6 hrs; format: ADME, organism-based; how it was run: as §2
Blood [7] = assay: Biodistribution in blood of B16F0 tumor bearing C57BL/6J mouse at 0.37-0.74 MBq, iv after 1 hr in presence of haloperidol; format: ADME, organism-based
Lung = assay: Biodistribution in lung of B16F0 tumor bearing C57BL/6J mouse at 0.37-0.74 MBq, iv after 6 hrs; format: ADME, organism-based; how it was run: as §2
Heart [8] = assay: Biodistribution in heart of B16F0 tumor bearing C57BL/6J mouse at 0.37-0.74 MBq, iv after 24 hrs; format: ADME, organism-based; how it was run: as §2
[9] = Biodistribution in tumor of B16F0 tumor bearing C57BL/6J mouse at 0.37-0.74 MBq, iv after 24 hrs in presence of haloperidol; format: ADME, organism-based, B16-F0
How it was run: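 B16F0 tumor-bearing C57BL/6J mice, groups of n = 5, given haloperidol 1 mg/kg i.v. 5 min before the i.v. [¹²³I]tracer (0.37-0.74 MBq). Killed at 1 or 24 h. Tissues γ-counted as for biodistribution and compared with untreated controls by one-way ANOVA, significance p < 0.01.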

Brain [10] = assay: Biodistribution in brain of B16F0 tumor bearing C57BL/6J mouse at 0.37-0.74 MBq, iv after 3 hrs; format: ADME, organism-based; how it was run: as §2
[11] = Biodistribution in melanoma of B16F0 tumor bearing C57BL/6J mouse at 0.37-0.74 MBq, iv after 24 hrs; format: ADME, organism-based, B16-F0; how it was run: as §2
[12] = Biodistribution in melanoma of B16F0 tumor bearing C57BL/6J mouse at 0.37-0.74 MBq, iv after 48 hrs; format: ADME, organism-based, B16-F0; how it was run: as §2
[13] = Biodistribution in melanoma of B16F0 tumor bearing C57BL/6J mouse at 0.37-0.74 MBq, iv after 72 hrs; format: ADME, organism-based, B16-F0
How it was run: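 Female C57BL/6J mice (15-18 g) carrying s.c. B16F0 flank tumors (0.1 mL of 3 × 10⁶ viable cells per mL in Ca²⁺/Mg²⁺-free PBS, inoculated at 6-7 weeks, used 10 days later). [¹²³I]tracer 0.37-0.74 MBq in saline, 100 µL, tail-vein i.v. Groups of n = 5 killed at 1-72 h. Organs weighed and γ-counted, carcass activity also counted, values as %ID/g.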

Kidney [14] = assay: Biodistribution in kidney of B16F0 tumor bearing C57BL/6J mouse at 0.37-0.74 MBq, iv after 24 hrs; format: ADME, organism-based; how it was run: as §2
Kidney [15] = assay: Biodistribution in kidney of B16F0 tumor bearing C57BL/6J mouse at 0.37-0.74 MBq, iv after 3 hrs; format: ADME, organism-based; how it was run: as §2
Liver [16] = assay: Biodistribution in liver of B16F0 tumor bearing C57BL/6J mouse at 0.37-0.74 MBq, iv after 1 hr; format: ADME, organism-based; how it was run: as §2
[17] = Biodistribution in melanoma of B16F0 tumor bearing C57BL/6J mouse at 0.37-0.74 MBq, iv after 1 hr; format: ADME, organism-based, B16-F0; how it was run: as §2
Kidney [18] = assay: Biodistribution in kidney of B16F0 tumor bearing C57BL/6J mouse at 0.37-0.74 MBq, iv after 1 hr in presence of haloperidol; format: ADME, organism-based; how it was run: as §1
Blood [19] = assay: Biodistribution in blood of B16F0 tumor bearing C57BL/6J mouse at 0.37-0.74 MBq, iv after 48 hrs; format: ADME, organism-based; how it was run: as §2
Kidney [20] = assay: Biodistribution in kidney of B16F0 tumor bearing C57BL/6J mouse at 0.37-0.74 MBq, iv after 48 hrs; format: ADME, organism-based; how it was run: as §2

Drug uptake (Liver [1]): 0.3 % ID/g
Drug uptake [2]: 16.9 % ID/g
Drug uptake (Brain [3]): 0.06 % ID/g
Drug uptake (Blood [4]): 0.11 % ID/g
Drug uptake (Heart [5]): 0.13 % ID/g
Drug uptake (Blood [6]): 0.71 % ID/g
Drug uptake (Blood [7]): 1.15 % ID/g
Drug uptake (Lung): 0.56 % ID/g
Drug uptake (Heart [8]): 0.12 % ID/g
Drug uptake [9]: 4.5 % ID/g
Drug uptake (Brain [10]): 0.04 % ID/g
Drug uptake [11]: 6.1 % ID/g
Drug uptake [12]: 4.6 % ID/g
Drug uptake [13]: 2.2 % ID/g
Drug uptake (Kidney [14]): 0.12 % ID/g
Drug uptake (Kidney [15]): 3.9 % ID/g
Drug uptake (Liver [16]): 16.8 % ID/g
Drug uptake [17]: 5.6 % ID/g
Drug uptake (Kidney [18]): 17.3 % ID/g
Drug uptake (Blood [19]): 0.04 % ID/g
Drug uptake (Kidney [20]): 0.07 % ID/g
SMILES: CCCCN(C)CCCCNC(=O)c1cc([123I])c(NC(C)=O)cc1OC
